The values that follow come from ChEMBL document CHEMBL4622964, “Designing Dihydrofolate Reductase Inhibitors as X-ray Radiosensitizers to Reverse Radioresistance of Cervical Cancer” (ACS Med Chem Lett, 2020).

The subject of data set [1] is HeLa. Put plainly: Induction of mitochondrial dysfunction in human HeLa cells assessed as mitochondrial fission at 1 uM after 24 hrs by DAPI staining based fluorescence microscopic analysis. The class given is functional, cell-based. The gist of the method: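 HeLa cells treated with 1 μM compound, without or with 4 Gy X-rays; mitochondrial morphology imaged by fluorescence microscopy after MitoTracker and DAPI co-staining.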

A short description of data set [2]: Toxicity in BALB/c mouse xenografted with human HeLa cells assessed as spleen damage at 4 mg/kg, iv administered for every 3 days for 21 days and measured after 24 hrs post last dose by H and E staining based light microscopic analysis. The following applies: in vivo. The class given is organism-based. In a few lines: (§1)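 HeLa-tumor-bearing nude mice dosed at 4 mg/kg iv every 3 days for 21 days, alone or with X-rays; euthanized 24 h after last injection; heart, liver, lungs, kidneys and spleen sectioned and stained with H&E.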

Data set [3] deals with HeLa. Put plainly: Induction of cell cycle arrest in human HeLa cells assessed as accumulation at S phase at 1 uM after 48 hrs by propidium iodide staining based flow cytometric analysis (reference value: 41.6%). The class given is functional.
The nature of data set [4]: Cytotoxicity against human Ect1 cells assessed as reduction in cell viability in presence of 4 Gy irradiation by MTT assay. The format is cell-based. The following applies: light or radiation study. The gist of the method:
(§2)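 MTT viability assay in Ect1/E6E7 normal ectocervical epithelial cells, with the test agent alone (0 Gy) or combined with 4 Gy X-rays. IC50 values are in μM.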

Data set [5] is described as follows: Toxicity in BALB/c mouse xenografted with human HeLa cells assessed as kidney damage at 4 mg/kg, iv administered for every 3 days for 21 days and measured after 24 hrs post last dose in presence of 4 Gy X-ray irradiation by H and E staining based light microscopic analysis. The class given is organism-based. The following applies: in vivo. The gist of the method: as §1

Data set [6] concerns HeLa. The data set is described as follows: Inhibition of cell migration in human HeLa cells assessed as reduction in migration velocity at 1 uM after 24 hrs by phase contrast microscopic analysis. The format is functional, cell-based. In a few lines: (§3)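 Wound-healing scratch assay on HeLa monolayers, compound with or without 4 Gy X-rays; wound closure recorded by phase-contrast microscopy at set times; migrated cells counted manually; mean ± SD of three independent experiments.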

Data set [7] has as its system HeLa. Put plainly: Induction of ROS generation in human HeLa cells in presence of 4 Gy X-ray irradiation by DHE fluorescent dye based microplate reader analysis (reference value: 150%). The class given is functional.
The nature of data set [8]: Toxicity in BALB/c mouse xenografted with human HeLa cells assessed as kidney damage by measuring effect on uric acid level at 4 mg/kg, iv administered every 3 days for 21 days in presence of 4 Gy X-ray irradiation. The class given is organism-based. The following applies: in vivo. The gist of the method: (§4)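 HeLa xenograft nude mice dosed at 4 mg/kg iv every 3 days over 21 days, alone or with X-rays; blood collected 24 h after last injection for serum biochemistry: ALT, AST (liver), BUN and uric acid (kidney).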

Data set [9] deals with HeLa. The data set is described as follows: Induction of cell cycle arrest in human HeLa cells assessed as accumulation at SubG1 phase at 1 uM after 48 hrs by propidium iodide staining based flow cytometric analysis (reference value: 0.8%). The format is functional.
The nature of data set [10]: Cytotoxicity against human Ect1 cells assessed as reduction in cell viability by MTT assay. The class given is cell-based. In a few lines: as §2
In data set [11] the test system is HeLa. Put plainly: Induction of cell cycle arrest in human HeLa cells assessed as accumulation at G1 phase at 1 uM after 48 hrs in presence of 4 Gy X-ray radiation by propidium iodide staining based flow cytometric analysis (reference value: 28.6%). The class given is functional.
Data set [12] deals with HeLa. Put plainly: Induction of cell cycle arrest in human HeLa cells assessed as accumulation at G1 phase at 1 uM after 48 hrs by propidium iodide staining based flow cytometric analysis (reference value: 40.7%). The class given is functional.
Data set [13] concerns HeLa. The data set is described as follows: Induction of cell cycle arrest in human HeLa cells assessed as accumulation at G2/M phase at 1 uM after 48 hrs by propidium iodide staining based flow cytometric analysis (reference value: 17.7%). The format is functional.
For data set [14], the system named is HeLa. The data set is described as follows: Induction of apoptosis in human HeLa cells assessed as caspase-9 activation at 1 uM using Ac-LEHD-AMC as substrate after 12 hrs by fluorescence based assay. The class given is functional, cell-based. The gist of the method: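 HeLa cells exposed to 1 μM compound with or without 4 Gy X-rays for 12 h; caspase 8, 9 and 3 activities measured; mean ± SD of three independent experiments.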

Data set [15] concerns HeLa. The data set is described as follows: Antimigratory activity in human HeLa cells assessed as inhibition of cell migration at 1 uM after 24 hrs in presence of 4 Gy irradiation by wound healing assay (reference value: 35%). The class given is functional. As to conditions: light or radiation study, read-out: INH. The gist of the method: (§5)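 Wound-healing scratch assay in HeLa cells. Cells were treated without or with 4 Gy X-rays, and wound closure was imaged by phase-contrast microscopy at the indicated times. Migrated cells were counted manually. Mean ± SD of three independent experiments.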

The test system of data set [16] is HeLa. The data set is described as follows: Antimigratory activity in human HeLa cells assessed as inhibition of cell migration at 1 uM after 24 hrs by wound healing assay relative to control. As to conditions: read-out: INH. The class given is functional. In a few lines:
as §5

Data set [17] in a line: Toxicity in BALB/c mouse xenografted with human HeLa cells assessed as kidney damage by measuring effect on BUN level at 4 mg/kg, iv administered every 3 days for 21 days in presence of 4 Gy X-ray irradiation. The class given is organism-based. The following applies: in vivo. In a few lines: as §4
Data set [18] can be described thus: Toxicity in BALB/c mouse xenografted with human HeLa cells assessed as lung damage at 4 mg/kg, iv administered for every 3 days for 21 days and measured after 24 hrs post last dose by H and E staining based light microscopic analysis. The format is organism-based. As to conditions: in vivo. In a few lines: as §1
The test system of data set [19] is HeLa. The data set is described as follows: Inhibition of cell migration in human HeLa cells assessed as reduction in spreading rate at 1 uM after 24 hrs in presence of 4 Gy X-ray irradiation by phase contrast microscopic analysis. The class given is functional, cell-based. The gist of the method:
as §3

Activity calls are given as the source filed them. The rule behind the calls is not given here.

`Nc1nc(N)c2nc3c(nc2n1)-c1cccc2cccc-3c12`: the outcome in the data set with HeLa [1] and with HeLa [14] was Active. For the same molecule, the Activity result in data set [2] is recorded as “Non-Toxic”; in the data set on HeLa [3] it was 29.2%; in [5] it was “Non-Toxic”; with HeLa [7], 205%; in data set [8], “Non-Toxic”; with HeLa [9] it was 6.9%. Moreover, the Activity in the data set with HeLa [11] is 47.7%; in the data set with HeLa [12] it was 38.7%; with HeLa [13], 32.1%; in data set [17] it was “Non-Toxic”; in [18], “Non-Toxic”. For the same molecule, the IC50 is 3.1 µM in [4] and 6.9 µM in data set [10]. For the same molecule, the inhibition entry in the data set on HeLa [6] and with HeLa [19] was “Active” throughout. Besides, the inhibition at 1 µM with HeLa [15] came out at 81%; with HeLa [16], 46%.
